Screening data: PubChem BioAssay, several laboratories
In the library only some 2.4% were active in any assay of this set; here they are far more common.
Efa HMGR inh = blocks class II HMG-CoA reductase of Enterococcus faecalis; actives 0.41% (n = 190,000); inhibition, % at 10 µM; AID 1066; purified E. faecalis HMGR, NADPH absorbance 340 nm kinetic;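 active means inhibition above a set limit, the median over all tested compounds plus 3 SD, cut at about 9.5% in these data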;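 further: enzyme runs in reverse so mevalonate oxidation gives rising NADPH absorbance; 0% = complete reaction with DMSO and 100% = background rate lacking mevalonate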
MT stabilize HCS = stabilizes microtubules in HeLa cells | HeLa tubulin immunostaining HCS, 24 h; share of cells brighter than vehicle mean+2SD | % tubulin-high responders, % at 10 µM | actives 0.83% (n = 200,000);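 active means plate Z-score above 3 for both tubulin-high and condensed-nucleus cell shares, with cell loss under 80%, at 10 µM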;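 further: anti alpha tubulin signal scored within the nucleus-defined area of each cell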
EP2 modulator = EP2 receptor (human) modulation | AID 940 | P43116 | actives 0.83% (n = 260,000) | EP2-expressing cells, cAMP HTRF FRET, PGE2 co-stimulation | induction, % at 25 µM;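 active means compounds whose cAMP rise, as percent of the full-agonist control response, exceeds 60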;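 further: rat C6 glioma line stably carrying human EP2 under a CMV promoter; the protocol text gives 20 µM as final concentration; 100% = response of wells given 1 µM PGE2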
Target sequence (P43116 whole entry, looked up): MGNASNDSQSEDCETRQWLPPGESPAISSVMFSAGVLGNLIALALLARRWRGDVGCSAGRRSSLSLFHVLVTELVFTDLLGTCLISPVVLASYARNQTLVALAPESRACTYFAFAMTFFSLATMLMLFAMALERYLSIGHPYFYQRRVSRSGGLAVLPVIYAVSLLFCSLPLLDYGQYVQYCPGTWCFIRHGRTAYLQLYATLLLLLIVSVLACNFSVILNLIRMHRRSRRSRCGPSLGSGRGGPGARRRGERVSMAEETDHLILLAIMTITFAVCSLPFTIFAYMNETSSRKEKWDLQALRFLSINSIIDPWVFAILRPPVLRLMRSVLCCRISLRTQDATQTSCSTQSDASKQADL
PGE2 EP2 inh = EP2 receptor (human) inhibition; P43116; C6 glioma cells expressing human EP2, cAMP TR-FRET; cells stimulated with saturating PGE2; inhibition, % at 25 µM; actives 0.52% (n = 260,000);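 active means percent inhibition above 40 after rounding to a whole number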;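 further: rat C6 glioma host cells with rolipram phosphodiesterase inhibitor present; the protocol text gives 20 µM as final concentration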
Tb hexokinase = blocks Trypanosoma brucei hexokinase 1 activity | actives 0.11% (n = 220,000) | recombinant TbHK1, G6PDH-coupled NADH A340 | AID 1430 | inhibition, % at 10 µM;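 active means inhibition of 50% or more in the single-dose primary screen; inactive means inhibition below 50%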
bCat nuc transl = modulators of beta-catenin nuclear translocation. HeLa beta-catenin nuclear translocation, immunofluorescence imaging. nuclear translocation activity, % at 5 µM. actives 0.3% (n = 190,000). AID 1665;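 active means nuclear translocation activity above 50% at 5 µM, with a well cell count of 50 or more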;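 further: per-cell ratio of nuclear to cytoplasmic median beta-catenin stain intensity; plate controls were DMSO negative control for no effect and GSK-3 inhibitor IX positive control for full effect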
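Signal – beta-catenin immunofluorescence imaging with DAPI · Test system – human HeLa cell line · Dosing – 5 µM primary single dose, 0.1% DMSO, 0.02–20 µM confirmation series · Measure – % activation, nuclear-to-cytoplasmic median beta-catenin signal ratio per cell · Incubation – 24 h compound exposure at 37°C, 5% CO2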
Starred values were filed as active, the others as inactive; / = not tested or not shown.

SMILES	Efa HMGR inh	MT stabilize HCS	EP2 modulator	PGE2 EP2 inh	Tb hexokinase	bCat nuc transl
O=C(Nc1cccc(NC(=O)c2cccs2)c1)c1ccc([N+](=O)[O-])o1	/	/	-43	23	-28	0
CC(=O)NNc1ncnc2c1cnn2-c1ccc(C)c(Cl)c1	12*	6	-18	5	5	-2
Cc1nc2ccccc2n1CC(O)COc1ccc(Cl)cc1Cl (stereo not given)	/	/	-110	10	/	/
COC(=O)C1=CN(C2CC2)C=C(C(=O)OC)C1c1ccc(C(=O)OC)cc1	-1	2	61*	5	-4	-3
COc1ccc(-c2cc(-c3cccs3)c(C#N)c(SCC(=O)NCc3ccccc3)n2)cc1	-5	7	-5	18	9	4
O=C(O)C(Cc1ccccc1)N1C(=O)c2ccccc2C1=O (stereo not given)	2	2	5	6	3	/
CCc1nc(N2CCCC(C)C2)c2oc3ccccc3c2n1 (stereo not given)	-5	5	61*	7	-5	4
O=C(Cn1nnc2c(cnn2-c2ccc(F)cc2)c1=O)Nc1nc2c(s1)CCCC2	/	/	-9	4	/	/
CCOc1ccccc1NC(=S)Nc1ncccc1C	-1	18	26	41*	-2	2
CCc1ccc2nc3n[nH]c(N)c3cc2c1	-5	3	-2	10	1	4
c1csc(CNc2c(-c3cccs3)nc3cnccn23)c1	/	/	-62	/	/	/
Cc1nc2ccccc2n1/N=C/c1ccc([N+](=O)[O-])s1	0	10*	-49	24	1	5
CCC(=O)Nc1cccc(NC(=O)c2ccc([N+](=O)[O-])o2)c1	/	/	-101	98*	/	/
CCOC(=O)C1CCN(C(=O)c2c(-c3ccccc3)noc2C)CC1	14*	3	56	8	0	-4
COc1ccc(S(=O)(=O)Cc2ccc(C(=O)N3CCN(c4cccc(C)c4C)CC3)o2)cc1	-9	22*	-7	15	-6	1
Cc1cc(-c2[nH]nc3c2C(c2ccc(C(F)(F)F)cc2)C(C#N)=C(N)O3)c(C)s1 (stereo not given)	/	/	61*	12	/	/
COC(=O)/C=C1\OC(c2ccccc2)=CC1=O	3	3	-121	124*	-6	-1
CC(C)N1CCN(Cc2ccc(Sc3nncn3C)o2)CC1CCO (stereo not given)	/	/	66*	7	-6	0
CN(C)CCNc1nc2c(c(=O)n(C)c(=O)n2C)n1C	/	/	-14	15	/	/
OCCOc1ccc(CNc2ccccc2-c2nnc(-c3ccncc3)o2)cc1	/	/	-18	9	/	/
Cc1cc(C)c2nc3sc(C(=O)N4CCOCC4)c(N)c3cc2c1	/	/	7	5	-18	72*
Cc1nn(-c2ccccc2)c(N)c1N=Nc1ccc2ccccc2c1	-5	3	-43	11	-13	-3
O=C1c2ccccc2C(Nc2ccccc2)N1Cc1ccc2c(c1)OCO2 (stereo not given)	/	/	72*	9	-6	-1
COc1ccccc1NC(=S)N(CCN1CCOCC1)Cc1ccccc1F	1	4	10	6	5	-1
Cc1cc(Cl)ccc1N(CC(=O)N=Nc1c(O)[nH]c2ccccc12)S(C)(=O)=O	0	1	-42	9	-25	-2
SMILES	Efa HMGR inh	MT stabilize HCS	EP2 modulator	PGE2 EP2 inh	Tb hexokinase	bCat nuc transl
CCc1ccccc1N1CC(O)=C(c2nc3ccccc3s2)C1=N	/	/	-114	11	/	/
Nc1nc2c(C(=O)NCc3cccs3)nnn2c2cccc(Cl)c12	/	/	1	49*	/	/
COc1ccc(C(NC(=O)C(C)C)c2c(O)ccc3ccccc23)cc1 (stereo not given)	7	13*	-41	3	-5	0
Cc1ccc(C(=O)CSc2nc3cc4c(cc3cc2C)OCO4)cc1	/	/	-23	7	/	/
CCCn1c(=O)c(C(=O)Nc2ccccc2C(=O)OC)c(O)c2ccccc21	-4	5	63*	6	-16	-6
O=C(Nc1ncc2c(n1)-c1ccccc1CC2)c1cccc(Cl)c1	-10	44*	-38	/	6	/
COc1ccc(CN2CCC3(CC2)CC(=O)c2cc(F)ccc2O3)cc1	/	/	-51	8	/	/
Clc1ccc(CN2CCCCCCC2)cc1	-9	4	20	7	5	0
Cc1cc(N2CCOCC2)ccc1/C=C\[N+](=O)[O-]	2	3	-39	57*	-5	/
O=C(Nc1ccncc1)c1cn(-c2ccccc2)nc1-c1cccs1	13*	3	-22	/	-6	/
COc1cc(NC(=O)c2cc(-c3cccs3)on2)cc(OC)c1OC	-2	54*	-25	/	-3	2
Oc1c(C=C2N=c3ccccc3=N2)sc(=S)n1-c1ccccc1	-4	3	-9	3	-5	-3
COc1ccc(NS(=O)(=O)c2cc(NC(=O)c3ccco3)ccc2N2CCCC2)cc1	-9	15*	-26	9	-7	2
CCN1C(=O)/C(=C\N(C)C)c2ccccc21	11*	3	4	18	-28	0
Cc1ncc(S(=O)(=O)c2ccccc2)c(-c2ccc(Cl)cc2Cl)n1	0	3	0	2	0	4
Cc1nc2c(c(=O)[nH]1)CCN(C(=O)c1cc3nc(C4(C)CC4)cc(C(F)(F)F)n3n1)C2	/	/	17	/	/	/
O=C1/C(=C/c2ccncc2)SC(=S)N1Nc1ccccc1	/	/	-37	64*	-11	5
CCNC(=S)NNC(=O)c1ccccc1OC(F)F	7	2	28	10	5	2
Cc1sc2nc(C(C)C)nc(N3CCN(C(=O)C4CC4)CC3)c2c1C	/	/	-23	6	/	/
Cn1c(N2CCCC(C(=O)NCc3cccs3)C2)nc2ccccc21 (stereo not given)	/	/	-51	/	/	/
CN1[C@@H]2CC[C@H]1CC(OC(c1ccccc1)c1ccccc1)C2 (stereo not given in full)	/	/	-15	57*	/	/
CNC(=S)NCCc1ccccc1	/	/	17	6	-6	-1
COC(=O)c1scc(C)c1N/N=C(\C)c1ccc(F)cc1	3	1	61*	4	-10	-2
COC(=O)c1cc2occc2n1Cc1nc(-c2ccccc2Cl)oc1C	-3	3	49	11	3	1
CCOC(=O)c1c(NC(=O)CC)sc(C)c1-c1ccc(OC)c(OC)c1	/	/	32	11	/	/
N#CC1=C(N)Oc2cc3ccccc3cc2C1c1cccnc1 (stereo not given)	-3	56*	-10	20	-3	-1
Cc1cc2cc3c(cc2nc1SCC(=O)c1ccc(Cl)cc1)OCO3	/	/	0	14	/	/
COc1ccc(C2/C(=C(/O)c3ccc(C)cc3)C(=O)C(=O)N2CCO)c(OC)c1 (stereo not given)	/	/	17	12	/	/
